Test results: ChEMBL document CHEMBL4017537, “Discovery of a Potent and Specific M. tuberculosis Leucyl-tRNA Synthetase Inhibitor: (S)-3-(Aminomethyl)-4-chloro-7-(2-hydroxyethoxy)benzo[c][1,2]oxaborol-1(3H)-ol (GSK656)” (J Med Chem, 2017)

Assays:
[1] = AUC (0 to infinity) in C57BL/6 mouse at 5.5 mg/kg, iv administered as single dose measured up to 24 hrs by LC-MS/MS analysis; format: ADME, organism-based; design: dose 5.5 mg/kg, time infinity, route intravenous; conditions: in vivo
[2] = system: Mycobacterium tuberculosis; experiment: Antimicrobial activity against Mycobacterium tuberculosis H37Rv infected in C57BL/6J mouse assessed as bacterial load in lungs at 0.1 mg/kg qd administered for 8 consecutive weeks starting from 6 weeks post infection measured 24 hrs post last dose (reference value: 6.4 +/- 0.3 log10CFU); format: functional
Procedure, shortened: (§1)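 C57BL/6J mice infected intratracheally with ~10² CFU M. tuberculosis H37Rv. Dosed QD, 7 days/week, for 8 weeks starting 6 weeks post-infection; killed ≥24 h after last dose. Lung homogenates plated on 7H11/10% OADC for 21 days at 37 °C. n = 3 per dose group, 7 for controls; mean (SD); ANOVA with Dunnett's test versus 14-week untreated.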

[3] = Toxicity in mouse; format: organism-based; conditions: in vivo
Mus musculus [4] = experiment: Dose normalized AUC (0 to 24 hrs) in C57BL/6 mouse at 30 mg/kg administered as single dose via oral gavage by LC-MS/MS analysis; format: ADME, organism-based; conditions: in vivo
[5] = system: Mycobacterium tuberculosis; experiment: Antimicrobial activity against Mycobacterium tuberculosis H37Rv infected in C57BL/6J mouse assessed as bacterial load in lungs at 30 mg/kg qd administered for 8 consecutive weeks starting from 6 weeks post infection measured 24 hrs post last dose (reference value: 6.4 +/- 0.3 log10CFU); format: functional; procedure, shortened: as §1
[6] = system: Mycobacterium tuberculosis; experiment: Antimicrobial activity against Mycobacterium tuberculosis H37Rv infected in C57BL/6J mouse assessed as log reduction in bacterial load in lungs administered qd for 8 consecutive weeks starting from 6 weeks post infection measured 24 hrs post last dose; format: functional; procedure, shortened: as §1
[7] = Half life in C57BL/6 mouse at 5.5 mg/kg, iv administered as single dose measured up to 24 hrs by LC-MS/MS analysis; format: ADME, organism-based; conditions: in vivo
[8] = Tmax in C57BL/6 mouse at 30 mg/kg administered as single dose via oral gavage measured up to 24 hrs by LC-MS/MS analysis; format: ADME, organism-based; conditions: in vivo
Procedure, shortened: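 C57BL/6 female mice (18−20 g) got one oral gavage dose of 30 mg/kg in 1% methylcellulose. Peripheral whole blood was sampled from 15 min to 24 h postdose, n = 3 mice per time point, and drug concentrations were measured in blood.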

[9] = system: Mycobacterium tuberculosis; experiment: Antimicrobial activity against Mycobacterium tuberculosis H37Rv infected in C57BL/6J mouse assessed as bacterial load in lungs at 10 mg/kg qd administered for 8 consecutive weeks starting from 6 weeks post infection measured 24 hrs post last dose (reference value: 6.4 +/- 0.3 log10CFU); format: functional; procedure, shortened: as §1
Mus musculus [10] = experiment: Dose normalized AUC (0 to infinity) in C57BL/6 mouse at 5.5 mg/kg, iv administered as single dose measured up to 24 hrs by LC-MS/MS analysis; format: ADME, organism-based; conditions: in vivo
[11] = system: Mycobacterium tuberculosis; experiment: Antimicrobial activity against Mycobacterium tuberculosis H37Rv infected in C57BL/6J mouse assessed as bacterial load in lungs at 0.3 mg/kg qd administered for 8 consecutive weeks starting from 6 weeks post infection measured 24 hrs post last dose (reference value: 6.4 +/- 0.3 log10CFU); format: functional; procedure, shortened: as §1
[12] = Clearance in C57BL/6 mouse at 5.5 mg/kg, iv administered as single dose measured up to 24 hrs by LC-MS/MS analysis; format: ADME, organism-based; conditions: in vivo
[13] = system: Mycobacterium tuberculosis; experiment: Antimicrobial activity against Mycobacterium tuberculosis H37Rv infected in C57BL/6J mouse assessed as bacterial load in lungs at 3 mg/kg qd administered for 8 consecutive weeks starting from 6 weeks post infection measured 24 hrs post last dose (reference value: 6.4 +/- 0.3 log10CFU); format: functional; procedure, shortened: as §1
[14] = Toxicity in mouse administered qd; conditions: in vivo
[15] = system: Mycobacterium tuberculosis; experiment: Antimicrobial activity against Mycobacterium tuberculosis H37Rv infected in C57BL/6J mouse assessed as bacterial load in lungs at 1 mg/kg qd administered for 8 consecutive weeks starting from 6 weeks post infection measured 24 hrs post last dose (reference value: 6.4 +/- 0.3 log10CFU); format: functional; procedure, shortened: as §1
[16] = AUC (0 to 24 hrs) in C57BL/6 mouse at 30 mg/kg administered as single dose via oral gavage by LC-MS/MS analysis; format: ADME, organism-based; design: time < 24 hr, dose 30 mg/kg, route oral; conditions: in vivo
[17] = Tmax in C57BL/6 mouse at 26.1 mg/kg administered as single dose via oral gavage measured up to 24 hrs by LC-MS/MS analysis; format: ADME, organism-based; conditions: in vivo
[18] = AUC (0 to 24 hrs) in C57BL/6 mouse at 26.1 mg/kg administered as single dose via oral gavage by LC-MS/MS analysis; format: ADME, organism-based; design: dose 26.1 mg/kg, time < 24 hr, route oral; conditions: in vivo
Mus musculus [19] = experiment: Dose normalized AUC (0 to 24 hrs) in CD-1 mouse at 30 mg/kg administered via oral gavage by LC-MS/MS analysis; format: ADME, organism-based; conditions: in vivo
Mus musculus [20] = experiment: Toxicity in mouse at 150 mg/kg; format: organism-based; conditions: in vivo
Procedure, shortened: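 Maximum single tolerated dose study: healthy mice each got one dose, and tolerability was judged across escalating dose levels.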

[21] = AUC (0 to infinity) in CD-1 mouse at 30 mg/kg, iv after 24 hrs by LC-MS/MS analysis; format: ADME, organism-based; design: dose 30 mg/kg, route intravenous, time infinity; conditions: in vivo
Mus musculus [22] = experiment: Dose normalized AUC (0 to infinity) in C57BL/6 mouse at 28.5 mg/kg, iv administered as single dose measured up to 8 hrs by LC-MS/MS analysis; format: ADME, organism-based; conditions: in vivo
[23] = Volume of distribution at steady state in CD-1 mouse at 30 mg/kg, iv after 24 hrs by LC-MS/MS analysis; format: ADME, organism-based; conditions: in vivo, read-out: Vdss
[24] = AUC (0 to 24 hrs) in CD-1 mouse at 30 mg/kg administered via oral gavage by LC-MS/MS analysis; format: ADME, organism-based; design: dose 30 mg/kg, time < 24 hr, route oral; conditions: in vivo
[25] = Oral bioavailability in C57BL/6 mouse at 26.1 mg/kg administered as single dose via gavage measured up to 24 hrs by LC-MS/MS analysis; format: ADME, organism-based; conditions: in vivo
Mus musculus [26] = experiment: Dose normalized AUC (0 to 24 hrs) in C57BL/6 mouse at 26.1 mg/kg administered as single dose via oral gavage by LC-MS/MS analysis; format: ADME, organism-based; conditions: in vivo
[27] = Half life in C57BL/6 mouse at 28.5 mg/kg, iv administered as single dose measured up to 8 hrs by LC-MS/MS analysis; format: ADME, organism-based; conditions: in vivo
[28] = AUC (0 to infinity) in C57BL/6 mouse at 28.5 mg/kg, iv administered as single dose measured up to 8 hrs by LC-MS/MS analysis; format: ADME, organism-based; design: dose 28.5 mg/kg, time infinity, route intravenous; conditions: in vivo
[29] = Tmax in CD-1 mouse at 30 mg/kg administered via oral gavage after 24 hrs by LC-MS/MS analysis; format: ADME, organism-based; conditions: in vivo
Mus musculus [30] = experiment: Dose normalized AUC (0 to infinity) in CD-1 mouse at 30 mg/kg, iv after 24 hrs by LC-MS/MS analysis; format: ADME, organism-based; conditions: in vivo
Mus musculus [31] = experiment: Toxicity in mouse at 50 mg/kg, qd; format: organism-based; conditions: in vivo
[32] = Oral bioavailability in CD-1 mouse at 30 mg/kg administered via gavage after 24 hrs by LC-MS/MS analysis; format: ADME, organism-based; conditions: in vivo
[33] = Cmax in C57BL/6 mouse at 26.1 mg/kg administered as single dose via oral gavage measured up to 24 hrs by LC-MS/MS analysis; format: ADME, organism-based; design: dose 26.1 mg/kg, route oral; conditions: in vivo
[34] = Clearance in C57BL/6 mouse at 28.5 mg/kg, iv administered as single dose measured up to 8 hrs by LC-MS/MS analysis; format: ADME, organism-based; conditions: in vivo

Q: Which results are given for `Cl.NC[C@H]1OB(O)c2c(OCCO)ccc(Cl)c21`?
A: AUC(0-inf) [1]: 11100 ng·h/mL; Activity [2]: 6.4 log10CFU; MTD [3]: 300 mg/kg; AUC/dose (Mus musculus [4]): 2.94 µg·h/mL; Activity [5]: 4.4 log10CFU; Activity [6]: Dose-dependent effect; half-life [7]: 3.6 h; Tmax [8]: 0.9 h; Activity [9]: 4.3 log10CFU; AUC/dose (Mus musculus [10]): 2.03 µg·h/mL/mg/kg; Activity [11]: 6 log10CFU; clearance [12]: 8.5 mL/min/kg; Activity [13]: 4.6 log10CFU; MTD [14]: 100 mg/kg; Activity [15]: 4.7 log10CFU; AUC(0-t) at 24 h [16]: 88200 ng·h/mL

Q: Which Tmax [17] does the source give for `CCOc1ccc(Br)c2c1B(O)O[C@@H]2CN` here?
A: Its Tmax is 2 h.

Q: What about the AUC(0-t) at 24 h [18] of the same molecule?
A: The AUC(0-t) at 24 h was 77900 ng·h/mL.

Q: And the AUC/dose (Mus musculus [19])?
A: Its AUC/dose is 1.92 µg·h/mL.

Q: What about the Activity (Mus musculus [20]) of the same molecule?
A: Its Activity is “Toxic”.

Q: And the AUC(0-inf) [21]?
A: The AUC(0-inf) was 43400 ng·h/mL.

Q: What about the AUC/dose (Mus musculus [22]) of the same molecule?
A: Its AUC/dose is 2.54 µg·h/mL/mg/kg.

Q: And the Vd [23]?
A: The Vd was 3.2 L/kg.

Q: And the AUC(0-t) at 24 h [24]?
A: The AUC(0-t) at 24 h was 57600 ng·h/mL.

Q: What about the bioavailability [25] of the same molecule?
A: The bioavailability was 100%.

Q: What about the AUC/dose (Mus musculus [26]) of the same molecule?
A: The AUC/dose was 2.98 µg·h/mL.

Q: And the half-life [27]?
A: Its half-life is 3.1 h.

Q: What about the AUC(0-inf) [28] of the same molecule?
A: Its AUC(0-inf) is 72300 ng·h/mL.

Q: What about the Tmax [29] of the same molecule?
A: Its Tmax is 0.5 h.

Q: What about the AUC/dose (Mus musculus [30]) of the same molecule?
A: The AUC/dose was 1.45 µg·h/mL/mg/kg.

Q: And the Activity (Mus musculus [31])?
A: Its Activity is “Toxic”.

Q: What about the bioavailability [32] of the same molecule?
A: Its bioavailability is 100%.

Q: What about the Cmax [33] of the same molecule?
A: The Cmax was 11100 ng/mL.

Q: And the clearance [34]?
A: The clearance was 6.6 mL/min/kg.
